The text below walks through data of ChEMBL document CHEMBL1127694, “N-(acyloxyalkyl)pyridinium salts as soluble prodrugs of a potent platelet activating factor antagonist” (J Med Chem, 1994).

Molecules are shown by their SMILES.

The nature of data set [1]: Half-life values were derived from the decay rate constant (k) by fitting the concentration and time values to the exponential decay function at pH 7. In kind it is ADME. The procedure, abridged:
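Compounds at 20 μM in 25 mM K2PO4 buffer, pH 7, room temperature; aliquots taken over time and quantified by C18 reverse-phase HPLC (UV 250 nm, external calibration). t1/2 = ln(2)/k, with k from fitting concentration vs time to C = C0e^(-kt).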

Data set [2] is described as follows: The rate of hydrolytic cleavage in plasma was assessed by incubating compounds (30 uM) at 37 degrees Celsius with human plasma adjusted to pH 7. In kind it is ADME. The procedure, abridged: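 Human plasma brought to pH 7 with K2PO4 (50 mM final), compounds at 30 μM, 37 °C. Timed aliquots quenched with 2 volumes acidified acetonitrile and centrifuged. Supernatant quantified by reverse-phase HPLC at 250 nm. t1/2 from single-exponential decay fit, t1/2 = ln(2)/k.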

For another data set, the species on record is Oryctolagus cuniculus. Nature of the data set: Inhibitory activity was determined in PAF-induced serotonin release from rabbit platelets. In kind it is functional.
For data set [3], the system named is Rattus norvegicus. Nature of the data set: In vivo potency for complete inhibition of LPS-induced intestinal damage in rat by intravenous administration. In kind it is functional. The procedure, abridged:
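Sprague–Dawley rats, 200–225 g. Compound or vehicle (25 mM sodium acetate, pH 4) given i.v. via tail vein, then LPS 25 mg/kg 30 min later. Rats killed 30 min after LPS; luminal rinse of a 15 cm intestinal segment from the duodenum assayed for hemoglobin by hemoglobinometer against standards.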

The test system of data set [4] is Rattus norvegicus. Briefly: In vivo potency for inhibition of LPS-induced hypotension in rat by intra arterial (i.a.) administration. In kind it is functional. The procedure, abridged: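 Rats recovered ≥1 h after surgery; baseline arterial pressure normalized to 100 mmHg. Compound given intraarterially in DMSO/PEG 400/45% hydroxypropyl-β-cyclodextrin/0.9% saline (2.5:20:30:47.5) 15 min before an i.a. bolus of E. coli LPS 0111:B4, 25 mg/kg in PBS pH 7.4. Pressure read every 1 min. Percent inhibition from area under the pressure–time curve versus vehicle.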

The subject of data set [5] is Rattus norvegicus. Nature of the data set: In vivo potency for inhibition of PAF-induced cutaneous vascular permeability in rat by intravenous administration. In kind it is functional.

The half-life is the time needed for the level to fall by half in the phase considered. In turn, `CN(C)C(=O)OC[n+]1cccc([C@H]2SCc3c(C(=O)c4cn(C(=O)N(C)C)c5cc(-c6ccc(F)cc6)ccc45)ccn32)c1.[Cl-]` displayed a half-life in data set [1] of over 167 h. Also, the half-life at 30 µM in data set [2] was over 10 h.
For orientation: ED50 means the dose that gives a 50% effect, or the effect in half of the subjects. A lower ED50 goes with greater potency. For `CN(C)C(=O)n1cc(C(=O)c2ccn3c2CS[C@@H]3c2cccnc2)c2ccc(-c3ccc(F)cc3)cc21`, in the data set filed under Oryctolagus cuniculus, the Kb turned out to be 1.1 nM. Also, the Dose in the data set on Rattus norvegicus [3] is 0.1 mg/kg. Besides, the figures for the median effective dose (ED50) with Rattus norvegicus [4] and in the data set with Rattus norvegicus [5] were 0.01 mg/kg and 0.006 mg/kg, respectively.
`CC(OC(=O)C(C)(C)C)[n+]1cccc([C@H]2SCc3c(C(=O)c4cn(C(=O)N(C)C)c5cc(-c6ccc(F)cc6)ccc45)ccn32)c1.[Cl-]` (stereo not given in full): the half-life in data set [1] stood at 17.6 h. The compound further gave a half-life at 30 µM in data set [2] of 0.518 h.
For `Cc1oc(=O)oc1C[n+]1cccc([C@H]2SCc3c(C(=O)c4cn(C(=O)N(C)C)c5cc(-c6ccc(F)cc6)ccc45)ccn32)c1.[Cl-]`, in that order: 4.1 h and 0.0467 h.
`CN(C)C(=O)n1cc(C(=O)c2ccn3c2CS[C@@H]3c2ccc[n+](COC(=O)c3ccccc3)c2)c2ccc(-c3ccc(F)cc3)cc21.[Cl-]` came in with a half-life in data set [1] of 8.5 h. This compound yielded a half-life at 30 µM in data set [2] of 0.0167 h.
The corresponding values for `CC(=O)OC[n+]1cccc([C@H]2SCc3c(C(=O)c4cn(C(=O)N(C)C)c5cc(-c6ccc(F)cc6)ccc45)ccn32)c1.[Cl-]` are 9 h and 0.0433 h.
Compound `CN(C)C(=O)n1cc(C(=O)c2ccn3c2CS[C@@H]3c2ccc[n+](COC(=O)C(C)(C)C)c2)c2ccc(-c3ccc(F)cc3)cc21.[Cl-]` gave a half-life in data set [1] of 45.3 h. Also, the half-life at 30 µM in data set [2] came to 0.347 h.
Regarding `COC(=O)OC[n+]1cccc([C@H]2SCc3c(C(=O)c4cn(C(=O)N(C)C)c5cc(-c6ccc(F)cc6)ccc45)ccn32)c1.[Cl-]`, the half-life in data set [1] turned out to be 1.6 h. The same compound came in with a half-life at 30 µM in data set [2] of 0.0167 h.
Consider `COC(=O)[C@@H]1CCCN1C(=O)OC[n+]1cccc([C@H]2SCc3c(C(=O)c4cn(C(=O)N(C)C)c5cc(-c6ccc(F)cc6)ccc45)ccn32)c1.[Cl-]`, for which the half-life in data set [1] came to 128 h. The compound further displayed a half-life at 30 µM in data set [2] of 2.67 h.
